Reference: ChEMBL document CHEMBL3232897, “Synthesis, antiproliferative and antibacterial activity of new amides of salinomycin” (Bioorg Med Chem Lett, 2014)
≈ marks a conversion by molar mass, not a printed value.

What was measured:
[1] = Selectivity index, ratio of IC50 for mouse BALB/3T3 cells to IC50 for human LoVo/DX cells; assay type: functional
How it was run: (§1)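 Selectivity index is the IC50 in normal murine embryonic fibroblasts (BALB/3T3) divided by the IC50 in the respective cancer line (HL-60, HL-60/vinc, LoVo or LoVo/DX). Each IC50 is the concentration giving 50% growth inhibition. SI >1.0 is taken as favourable.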

[2] = tested on: LoVo; test: Resistance index, ratio of IC50 for human LoVo/DX cells to IC50 for human LoVo cells; assay type: functional
How it was run: (§2)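 Index of resistance is the IC50 in the resistant subline (HL-60/vinc or LoVo/DX) divided by the IC50 in its parental line (HL-60 or LoVo). Each IC50 is the concentration giving 50% growth inhibition. Bands are 0–2 sensitive, 2–10 moderate, above 10 strongly resistant.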

[3] = tested on: BALB/3T3; test: Antiproliferative activity mouse BALB/3T3 cells; assay type: cell-based
How it was run: (§3)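 IC50 is the concentration giving 50% growth inhibition, reported as mean with SD. HL-60/vinc and LoVo/DX are drug-resistant (MDR) sublines of HL-60 and LoVo. BALB/3T3 is a normal murine embryonic fibroblast line.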

[4] = tested on: LoVo; test: Antiproliferative activity against human LoVo cells; assay type: functional, cell-based; how it was run: as §3
[5] = Selectivity index, ratio of IC50 for mouse BALB/3T3 cells to IC50 for human HL60/Vinc cells; assay type: functional; how it was run: as §1
[6] = tested on: HL-60; test: Resistance index, ratio of IC50 for human HL60/Vinc cells to IC50 for human HL60 cells; assay type: functional; how it was run: as §2
[7] = Antiproliferative activity against human HL60/Vinc cells; assay type: functional, cell-based; how it was run: as §3
[8] = tested on: HL-60; test: Selectivity index, ratio of IC50 for mouse BALB/3T3 cells to IC50 for human HL60 cells; assay type: functional; how it was run: as §1
[9] = tested on: HL-60; test: Antiproliferative activity against human HL60 cells; assay type: functional, cell-based; how it was run: as §3
[10] = tested on: LoVo; test: Selectivity index, ratio of IC50 for mouse BALB/3T3 cells to IC50 for human LoVo cells; assay type: functional; how it was run: as §1
[11] = Antiproliferative activity against human LoVo/DX cells; assay type: functional, cell-based; how it was run: as §3
[12] = tested on: Staphylococcus epidermidis; test: Antibacterial activity against methicillin-resistant Staphylococcus epidermidis 470/11; assay type: functional
How it was run: (§4)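 In vitro antibacterial test on Staphylococcus strains, including MRSE clinical isolates. Read-outs were growth inhibition zone (mm) and MIC (µg/ml). Ciprofloxacin was the reference antibiotic.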

[13] = tested on: Staphylococcus epidermidis; test: Antibacterial activity against Staphylococcus epidermidis ATCC 12228; assay type: functional; how it was run: as §4
[14] = tested on: Staphylococcus epidermidis; test: Antibacterial activity against methicillin-resistant Staphylococcus epidermidis 460/11; assay type: functional; how it was run: as §4
[15] = tested on: Staphylococcus epidermidis; test: Antibacterial activity against methicillin-resistant Staphylococcus epidermidis 488/11; assay type: functional; how it was run: as §4
[16] = tested on: Staphylococcus epidermidis; test: Antibacterial activity against methicillin-resistant Staphylococcus epidermidis 466/11; assay type: functional; how it was run: as §4
[17] = tested on: Staphylococcus epidermidis; test: Antibacterial activity against Staphylococcus epidermidis ATCC 35984; assay type: functional; how it was run: as §4
[18] = tested on: Staphylococcus aureus; test: Antibacterial activity against Staphylococcus aureus ATCC 6538; assay type: functional
[19] = tested on: Staphylococcus epidermidis; test: Antibacterial activity against methicillin-resistant Staphylococcus epidermidis 469/11; assay type: functional; how it was run: as §4
[20] = tested on: Staphylococcus epidermidis; test: Antibacterial activity against methicillin-resistant Staphylococcus epidermidis 489/11; assay type: functional; how it was run: as §4
[21] = tested on: Staphylococcus epidermidis; test: Antibacterial activity against methicillin-resistant Staphylococcus epidermidis 459/11; assay type: functional; how it was run: as §4
[22] = tested on: Staphylococcus aureus; test: Antibacterial activity against Staphylococcus aureus ATCC 25923; assay type: functional
[23] = tested on: Staphylococcus epidermidis; test: Antibacterial activity against methicillin-resistant Staphylococcus epidermidis 461/11; assay type: functional; how it was run: as §4
[24] = tested on: Staphylococcus aureus; test: Antibacterial activity against Staphylococcus aureus ATCC 29213; assay type: functional
[25] = tested on: Staphylococcus epidermidis; test: Antibacterial activity against methicillin-resistant Staphylococcus epidermidis 468/11; assay type: functional; how it was run: as §4
[26] = tested on: Staphylococcus aureus; test: Antibacterial activity against Staphylococcus aureus NCTC 4163; assay type: functional
[27] = tested on: Staphylococcus epidermidis; test: Antibacterial activity against methicillin-resistant Staphylococcus epidermidis 467/11; assay type: functional; how it was run: as §4

Row | SMILES | Ratio IC50 [1] | Ratio IC50 [2] | IC50 [3] [µM] | IC50 [4] [µM] | Ratio IC50 [5] | Ratio IC50 [6] | IC50 [7] [µM] | Ratio IC50 [8] | IC50 [9] [nM] | Ratio IC50 [10] | IC50 [11] [µM] | MIC [12] [µg/mL] | MIC [13] [µg/mL] | MIC [14] [µg/mL] | MIC [15] [µg/mL] | MIC [16] [µg/mL] | MIC [17] [µg/mL] | MIC [18] [µg/mL] | MIC [19] [µg/mL] | MIC [20] [µg/mL] | further results
1 | CC[C@@H](C(=O)[C@@H](C)[C@@H](O)[C@H](C)[C@@H]1O[C@@H]([C@@H](CC)C(=O)Nc2ccc(NC(=O)[C@H](CC)[C@H]3CC[C@H](C)[C@H]([C@@H](C)[C@H](O)[C@H](C)C(=O)[C@H](CC)[C@H]4O[C@]5(C=C[C@@H](O)[C@]6(CC[C@@](C)([C@H]7CC[C@](O)(CC)[C@H](C)O7)O6)O5)[C@H](C)C[C@@H]4C)O3)cc2)CC[C@@H]1C)[C@H]1O[C@]2(C=C[C@@H](O)[C@]3(CC[C@@](C)([C@H]4CC[C@](O)(CC)[C@H](C)O4)O3)O2)[C@H](C)C[C@@H]1C | 7.2 | 0.35 | 20.2 | 8.1 | 1.26 | 7.99 | 16.1 | 10.07 | 2000 | 2.49 | 2.8 |  |  |  |  |  |  |  |  |  | 
2 | CC[C@@H](C(=O)[C@@H](C)[C@@H](O)[C@H](C)[C@@H]1O[C@@H]([C@@H](CC)C(=O)O)CC[C@@H]1C)[C@H]1O[C@]2(C=C[C@@H](O)[C@]3(CC[C@@](C)([C@H]4CC[C@](O)(CC)[C@H](C)O4)O3)O2)[C@H](C)C[C@@H]1C [SALINOMYCIN] | 26.08 | 0.65 | 25.8 | 1.5 | 5.45 | 4.05 | 4.7 | 22.07 | 1200 | 16.88 | 1 | 16 (≈ 21.3 µM) | 2 (≈ 2.66 µM) | 16 (≈ 21.3 µM) | 16 (≈ 21.3 µM) | 8 (≈ 10.7 µM) | 2 (≈ 2.66 µM) | 2 (≈ 2.66 µM) | 16 (≈ 21.3 µM) | 16 (≈ 21.3 µM) | MIC [21]: 16 µg/mL (≈ 21.3 µM); MIC [22]: 2 µg/mL (≈ 2.66 µM); MIC [23]: 16 µg/mL (≈ 21.3 µM); MIC [24]: 4 µg/mL (≈ 5.33 µM); MIC [25]: 8 µg/mL (≈ 10.7 µM); MIC [26]: 2 µg/mL (≈ 2.66 µM); MIC [27]: 16 µg/mL (≈ 21.3 µM)
3 | COc1cccc2c1C(=O)c1c(O)c3c(c(O)c1C2=O)C[C@@](O)(C(=O)CO)C[C@@H]3O[C@H]1C[C@H](N)[C@H](O)[C@H](C)O1 [DOXORUBICIN] | 0.07 | 37.94 | 0.5 | 0.17 | 0.27 | 44.5 | 1.8 | 12 | 40 | 2.82 | 6.5 |  |  |  |  |  |  |  |  |  | 
4 | CC[C@@H](C(=O)[C@@H](C)[C@@H](O)[C@H](C)[C@@H]1O[C@@H]([C@@H](CC)C(=O)NCCOCCO)CC[C@@H]1C)[C@H]1O[C@]2(C=C[C@@H](O)[C@]3(CC[C@@](C)([C@H]4CC[C@](O)(CC)[C@H](C)O4)O3)O2)[C@H](C)C[C@@H]1C | 2.76 | 0.39 | 39.4 | 36.7 | 1.28 | 1.74 | 30.9 | 2.22 | 17800 | 1.08 | 14.3 | 64 (≈ 76.4 µM) | 64 (≈ 76.4 µM) | 64 (≈ 76.4 µM) | 64 (≈ 76.4 µM) | 64 (≈ 76.4 µM) | 64 (≈ 76.4 µM) | 32 (≈ 38.2 µM) | 64 (≈ 76.4 µM) | 64 (≈ 76.4 µM) | MIC [21]: 32 µg/mL (≈ 38.2 µM); MIC [22]: 32 µg/mL (≈ 38.2 µM); MIC [23]: 64 µg/mL (≈ 76.4 µM); MIC [24]: 64 µg/mL (≈ 76.4 µM); MIC [25]: 64 µg/mL (≈ 76.4 µM); MIC [26]: 32 µg/mL (≈ 38.2 µM); MIC [27]: 32 µg/mL (≈ 38.2 µM)
5 | CC[C@@H](C(=O)[C@@H](C)[C@@H](O)[C@H](C)[C@@H]1O[C@@H]([C@@H](CC)C(=O)NCCc2ccc(O)c(O)c2)CC[C@@H]1C)[C@H]1O[C@]2(C=C[C@@H](O)[C@]3(CC[C@@](C)([C@H]4CC[C@](O)(CC)[C@H](C)O4)O3)O2)[C@H](C)C[C@@H]1C | 1.34 | 1.1 | 5.7 | 3.9 | 0.83 | 2.48 | 6.9 | 2.05 | 2800 | 1.47 | 4.3 |  |  |  |  |  |  |  |  |  | 
